Screens from PubChem.
ABHD5-PLIN5 inh – blocks binding of human ABHD5 to perilipin-5. Split G. princeps luciferase complementation, luminescence, 4 h. inhibition, % at 4 µM. 360,000 tested, 0.78% active. AID 602281;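 active means inhibition above the mean inhibition across every tested compound plus 3 SD, cut at about 22% in these data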;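 further: 0% = DMSO only wells and the 100% control is not disclosed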
Target sequence (Q00G26 whole entry, looked up): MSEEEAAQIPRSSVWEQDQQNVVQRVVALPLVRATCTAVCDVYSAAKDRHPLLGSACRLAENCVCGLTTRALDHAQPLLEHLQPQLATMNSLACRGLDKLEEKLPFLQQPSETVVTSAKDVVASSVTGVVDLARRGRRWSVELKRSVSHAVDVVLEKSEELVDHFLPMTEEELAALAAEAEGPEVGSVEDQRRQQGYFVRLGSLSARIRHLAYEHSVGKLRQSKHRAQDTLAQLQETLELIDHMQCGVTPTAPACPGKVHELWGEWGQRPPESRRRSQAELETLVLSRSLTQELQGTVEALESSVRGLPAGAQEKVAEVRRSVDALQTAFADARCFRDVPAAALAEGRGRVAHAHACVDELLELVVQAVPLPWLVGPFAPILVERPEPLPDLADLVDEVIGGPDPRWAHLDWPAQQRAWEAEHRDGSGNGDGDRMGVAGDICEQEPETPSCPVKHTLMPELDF
Target sequence (Q8WTS1 whole entry, looked up): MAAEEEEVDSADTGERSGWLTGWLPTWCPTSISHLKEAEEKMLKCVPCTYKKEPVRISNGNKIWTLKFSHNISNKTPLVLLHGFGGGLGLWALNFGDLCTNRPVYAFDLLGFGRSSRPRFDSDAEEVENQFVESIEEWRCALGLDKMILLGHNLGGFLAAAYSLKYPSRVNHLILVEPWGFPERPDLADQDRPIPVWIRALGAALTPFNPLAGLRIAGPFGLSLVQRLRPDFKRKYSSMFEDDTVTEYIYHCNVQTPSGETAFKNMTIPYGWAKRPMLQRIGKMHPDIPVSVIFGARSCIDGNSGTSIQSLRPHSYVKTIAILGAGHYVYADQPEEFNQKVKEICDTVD
core dimer inh – HCV core protein dimerization inhibition; 300,000 tested, 0.33% active; inhibition, % at 5 µM; AID 1899; TR-FRET GST/Flag-core106 dimerization, 1536-well;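 active means inhibition above the mean of all tested compounds plus 3 SD, set per screening campaign, cut at about 45% in these data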
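System: GST-tagged and Flag-tagged HCV core protein residues 1-106 / Input: core106 proteins, GST 13.5 nM and Flag 17 nM / Buffer or medium: KF-containing HEPES buffer, pH 7.45, DTT, CHAPS, BSA / Probe or stimulus: Eu-anti-GST and XL665-anti-Flag labelled anti-tag antibodies / Schedule: 4 h, 22.5 °C incubation / Technique: TR-FRET 671 and 617 nm emission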
rCAG binder-1 – molecules binding r(CAG) RNA repeats; AID 651821; 370,000 tested, 1.3% active; inhibition, % at 3 µM; r(CAG) RNA repeat, TO-PRO-1 dye displacement fluorescence;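 active means inhibition above the plate cutoff, the mean of all test compounds on that plate plus 3 SD, cut at about 35% in these data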;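 further: 0% = DMSO alone and 100% = 100 µM mitoxantrone as full dye displacement; higher means more dye released from RNA so lower well fluorescence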
NadD block – blocks S. aureus nicotinate mononucleotide adenylyltransferase; purified NadD enzyme, colorimetric absorbance read-out; inhibition, % at 20 µM; 360,000 tested, 0.78% active; in the data active means inhibition above about 26%
rCAG binder conf – r(CAG) RNA repeat binding, confirmation; shares compounds with rCAG binder-1; 4,300 tested, 70% active; TO-PRO-1 dye displacement fluorescence; inhibition, % at 3 µM; AID 652065;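 active means inhibition above a per-plate cutoff, the mean inhibition of sample wells plus 3 SD, cut at about 35% in these data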;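 further: loss of TO-PRO-1 fluorescence as compound displaces dye from 1x1 AA loop RNA; 0% = DMSO only wells and 100% = 100 µM mitoxantrone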
DNA CAG counter – counter-screen for rCAG RNA binders: DNA CAG dye complex inhibitors; shares compounds with rCAG binder-1; d(CAG) DNA oligo TO-PRO-1 dye displacement, fluorescence; inhibition, % at 3 µM; 4,300 tested, 94% active; AID 652068;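 active means inhibition above its plate's cutoff, the mean test-well inhibition plus 3 SD, cut at about 4.8% in these data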;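 further: 0% = DNA dye mix with DMSO and 100% = 100 µM mitoxantrone; hits displace the dye from DNA and so lower well fluorescence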
DNA CAG DR – counter-screen for rCAG binders: inhibitors of DNA CAG TO-PRO-1 complex | AID 686960 | shares compounds with rCAG binder-1 | 250 tested, 20% active | IC50, µM | DNA CAG/GTC duplex TO-PRO-1 dye displacement fluorescence; in the data active means IC50 below about 10 µM
dCAG TOPRO ctr – inhibits DNA CAG/GTC TO-PRO-1 complex, rCAG binder counter-screen. shares compounds with rCAG binder-1. 30 tested, 80% active. IC50, µM. d(CAG) DNA duplex TO-PRO-1 dye displacement, fluorescence
rCAG binder-2 – binds r(CAG) RNA repeats in late stage dose response; r(CAG) RNA TO-PRO-1 dye displacement, fluorescence; 30 tested, 100% active; IC50, µM; AID 720651; shares compounds with rCAG binder-1
Starred values were filed as active, the others as inactive; i = inactive; x = no result given. Rows were chosen to be rich in hits. Some 2.6% of all compounds tested hit in one or more screens of this group. Unless noted, how the calls were made is not given here.

SMILES	ABHD5-PLIN5 inh	core dimer inh	rCAG binder-1	NadD block	rCAG binder conf	DNA CAG counter	others
COc1ccc(NC(=O)/C(C#N)=C\c2ccc(N3CCOCC3)o2)cc1	13	-33	-101	4	x	x
CCn1c(C)c(/C=N/Nc2nc3ccccc3s2)c2ccccc21	4	-1	47*	17	32	15*
O=C(Nc1ccc(Cl)c(Cl)c1)Nc1ccccc1NS(=O)(=O)c1cccs1	-4	6	42*	-4	33	9.4*
O=C(CN1C(=O)/C(=C/c2ccco2)SC1=S)Nc1ccc(O)c(C(=O)O)c1	0	-5	88*	6	82*	47*
Cc1ccc([C@@H]2CC=C(C(=O)O)[C@H](c3ccc(Cl)cc3)N2S(=O)(=O)c2ccccc2C)cc1	-7	x	73*	3	70*	31*	DNA CAG DR=i
CS(=O)(=O)C1=NSC2=NC(=O)/C(=C\c3cccn3-c3ccc(Cl)cc3)C(=N)N21	5	39	85*	17	85*	54*
CCc1cc(C(=O)O)c(NC(=O)c2cc(OC)c(OC)c(OC)c2)s1	6	7	38*	-1	20	3
COc1ccc(-n2c(SCc3cccc4ccccc34)nnc2-c2ccccc2)cc1	x	x	7	x	x	x
O=C(NCc1nc2ccccc2[nH]1)C1=C[C@H](c2ccc(Br)cc2)C[C@H](OCc2ccc(CO)cc2)O1	5	3	1	11	x	x
COc1ccc(C)cc1N=Nc1ccc(O)c2ncccc12	9	x	9	23	x	x
N#Cc1ccc(CC(=O)c2ccccc2)[nH]c1=O	-8	x	35*	7	14	4
O=C(Nc1ccc(O)c(-c2nc3ccccc3s2)c1)c1cc(=O)c2ccccc2o1	6	-2	3	13	x	x
Fc1ccc(-c2n[nH]c(=S)n2N=Cc2cccc(OCc3ccccc3)c2)cc1	x	x	58*	x	51*	18*
c1ccc2c(-c3c[nH]c4ccccc34)c3ccccc3nc2c1	4	2	5	7	x	x
O=C(COCc1ccccc1)NC1CCCCN(Cc2cccc(Cl)c2)C1=O (configuration not stated)	x	x	-3	x	x	x
c1ccc(CSc2nnc(-c3ccco3)n2Cc2ccco2)cc1	4	0	-3	-2	x	x
COc1ccc(C(C)=O)cc1CSC(=S)N1CCSCC1	x	x	3	x	x	x
COc1ccc(/C=N/NC(=O)c2cc(-c3ccccc3)nc3ccccc23)c(C(=O)O)c1OC	5	10	16	1	x	x
O=C1NN(c2ccccc2)C(=O)/C1=C\c1ccc(-c2cc([N+](=O)[O-])ccc2O)o1	-4	x	36*	21	44*	19*
O=C1NC(=Nc2ccccc2Cl)S/C1=C\c1cccc([N+](=O)[O-])c1O	6	6	89*	17	70*	33*	DNA CAG DR=i
COC(=O)c1scc(S(=O)(=O)C(C)C)c1N/N=C(\C#N)C(=O)c1ccc(Cl)cc1	1	10	51*	-4	61*	23*
Cc1ccccc1S(=O)(=O)N1[C@@H](c2ccc(Br)cc2)C(C(=O)O)=CC[C@H]1c1ccc(Cl)cc1	-7	x	88*	11	84*	57*
CCOC(=O)c1c(/N=C/c2cc(OC)cc([N+](=O)[O-])c2O)sc(C)c1C	-3	1	6	2	x	x
COc1ccc(/C=C/C(=O)Oc2ccc(C)c(C)c2)cc1OC	-8	7	-1	-8	x	x
CC1CCc2c(sc(NC(=O)/C=C/c3cccs3)c2C(=O)O)C1 (configuration not stated)	-4	-2	46*	-5	66*	26*
SMILES	ABHD5-PLIN5 inh	core dimer inh	rCAG binder-1	NadD block	rCAG binder conf	DNA CAG counter	others
S=c1[nH]nc(-c2ccc(Cl)cc2)n1/N=C/C=C/c1ccco1	1	21	37*	6	35*	13*
O=C(C[n+]1cccc(C(=O)Nc2ccccc2)c1)c1ccccc1	10	x	8	3	x	x
O=C(Cc1nnc(NC(=O)c2ccccc2)s1)N/N=C/c1ccco1	-4	8	71*	1	6	5.7*
O=C(CSc1nc(O)cc(=O)n1-c1ccccc1)Nc1nc2ccccc2s1	9	7	44*	2	52*	19*
COC(=O)[C@@]12CCCCC3=C1N(CCC3)C(=O)[C@H]2CC(=O)N1CCC(c2ccccc2)CC1	x	x	4	x	x	x
Cc1ccc(NC(=O)c2ccccc2NS(=O)(=O)c2ccc(F)cc2)cc1S(=O)(=O)N1CCCCC1	-10	15	67*	6	83*	52*
CCOC(=O)C(=O)Cc1cccnn1	6	x	9	10	x	x
Cc1ccccc1S(=O)(=O)N1[C@@H](c2ccccc2)C(C(=O)O)=CC[C@H]1c1ccc(Cl)cc1	-8	23	65*	5	74*	36*
CSC[C@H](NC(=O)COc1cc2c(c3oc(=O)c(C)c(C)c13)CCC(C)(C)O2)C(=O)O	2	-1	24	0	x	x
Cc1ccc(-n2cc(-c3ccccc3)c3c(N4CCOCC4)ncnc32)cc1	2	x	1	2	x	x
CCOC(=O)CC(=O)CSc1nc2c(sc(=S)n2-c2ccc(C)c(C)c2)c(=O)[nH]1	-3	16	70*	4	63*	23*
COc1cc(/C=C/C(=O)O)cc(S(=O)(=O)Nc2ccc3nc(SC)sc3c2)c1OC	-1	4	50*	1	32	9.6*
Cc1nc2ccccc2c(=O)n1/N=C/c1ccccc1O	-1	-1	3	-1	x	x
C(=N\n1cnnc1)/c1cn(Cc2ccccc2)c2ccccc12	6	2	0	1	x	x
COC(=O)c1cc2c(c3c4ccccc4n(S(=O)(=O)c4ccc(OC)cc4)c13)C(=O)N(Cc1ccccc1OC)C2	x	x	18	x	x	x
CCOC(=O)[C@H]1[C@H]2COc3cc(OC)ccc3[C@@H]2N2C(=O)CN(Cc3ccc(C)cc3)C(=O)[C@@]12C	-3	x	-4	-6	x	x
COc1cccc(NC(=O)Nc2nnc(Cc3ccc(F)cc3)s2)c1	4	9	8	9	x	x
COc1ccc(-c2csc(NC(=O)c3ccccc3F)c2C(=O)O)cc1	-4	7	48*	-7	32	6.1*
